From ChEMBL document CHEMBL3600341, “Discovery of a series of novel compounds with moderate anti-hepatitis C virus NS3 protease activity in vitro” (Bioorg Med Chem, 2015)

Test: Inhibition of HCV NS3/4A protease using RET S1 as substrate preincubated for 10 mins followed by substrate addition measured for 30 mins by FRET analysis
Parameters: species or system Hepacivirus hominis
Method in brief: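 NS3/4A protease activity followed by intramolecular FRET with quenched-fluorogenic substrate Ac-DED(EDANS)EEAbuY[COO]ASK(DABCYL). Buffer 30 mM HEPES pH 7.5, 40% glycerol, 10 mM DTT, 2% DMSO. Ten-dose 4-fold serial dilution of compound in DMSO; 10 min preincubation, substrate added to start. Kinetic read 30 min, ex 335 nm/em 495 nm. IC50 from percent inhibition versus inhibitor concentration.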

`Cc1ccc(S(=O)(=O)NC(=O)[C@H](CC(C)C)NC(=O)[C@@H]2C[C@H](n3cc(-c4ccccc4)nn3)CN2C(=O)[C@@H](NC(=O)c2cccs2)C2CCCCC2)cc1` and `Cc1ccc(S(=O)(=O)NC(=O)[C@H](CC(C)C)NC(=O)[C@@H]2C[C@H](n3cc(-c4ccccc4)nn3)CN2C(=O)[C@@H](NC(=O)c2ccccc2)C2CCCCC2)cc1` are within 1.5-fold of each other in IC50: 1.9 µM for the first, 2.5 µM for the second.

First: Cc1ccc(S(=O)(=O)NC(=O)[C@H](CC(C)C)NC(=O)[C@@H]2C[C@H](n3cc(-c4ccccc4)nn3)CN2C(=O)[C@@H](NC(=O)c2ccco2)C(C)(C)C)cc1
Second: Cc1ccc(S(=O)(=O)NC(=O)[C@H](CC(C)C)NC(=O)[C@@H]2C[C@H](n3cc(-c4ccccc4)nn3)CN2C(=O)[C@@H](NC(=O)OC(C)(C)C)C(C)(C)C)cc1
The IC50 of the first is lower: 34 µM for the first, over 100 µM for the second.

Compared with `Cc1ccc(S(=O)(=O)NC(=O)[C@H](CC(C)C)NC(=O)[C@@H]2C[C@H](n3cc(-c4ccccc4)nn3)CN2C(=O)[C@H](Cc2ccccc2)NC(=O)OC(C)(C)C)cc1`, `Cc1ccc(S(=O)(=O)NC(=O)[C@H](CC(C)C)NC(=O)[C@@H]2C[C@H](n3cc(-c4ccccc4)nn3)CN2C(=O)[C@H](Cc2ccccc2)NC(=O)C(C)C)cc1` is higher in IC50: 5.9 µM for the first, over 100 µM for the second.

First: Cc1ccc(S(=O)(=O)NC(=O)[C@H](CC(C)C)NC(=O)[C@@H]2C[C@H](n3cc(-c4ccccc4)nn3)CN2C(=O)[C@H](Cc2c[nH]c3ccccc23)NC(=O)OC(C)(C)C)cc1
Second: CC(C)C[C@H](NC(=O)OC(C)(C)C)C(=O)N1C[C@@H](n2cc(-c3ccccc3)nn2)C[C@H]1C(=O)N[C@H](Cc1ccccc1)C(=O)NS(=O)(=O)C1CC1
The IC50 of the first is lower: 5.6 µM for the first, over 100 µM for the second. The first is the more potent here.

Compared with `O=C(N[C@H](C(=O)N1C[C@@H](n2cc(-c3ccccc3)nn2)C[C@H]1C(=O)N[C@H](Cc1ccccc1)C(=O)NS(=O)(=O)C1CC1)C1CCCCC1)OCc1ccccc1`, `O=C(N[C@H](C(=O)N1C[C@@H](n2cc(-c3ccccc3)nn2)C[C@H]1C(=O)N[C@H](Cc1ccccc1)C(=O)NS(=O)(=O)C1CC1)C1CCCCC1)c1ccccc1` is 1.6-fold higher in IC50: 4.5 µM for the first, 7.4 µM for the second.

Going from `CC(C)(C)OC(=O)N[C@H](C(=O)N1C[C@@H](n2cc(-c3ccccc3)nn2)C[C@H]1C(=O)N[C@H](Cc1ccccc1)C(=O)NS(=O)(=O)C1CC1)C1CCCCC1` to `CC(C)C(=O)N[C@H](C(=O)N1C[C@@H](n2cc(-c3ccccc3)nn2)C[C@H]1C(=O)N[C@H](Cc1ccccc1)C(=O)NS(=O)(=O)C1CC1)C1CCCCC1`, the IC50 rises from 72 µM to over 100 µM.

Going from `CC(C)(C)OC(=O)N[C@@H](Cc1ccccc1)C(=O)N1C[C@@H](n2cc(-c3ccccc3)nn2)C[C@H]1C(=O)N[C@H](Cc1ccccc1)C(=O)NS(=O)(=O)C1CC1` to `CC(C)(C)OC(=O)N[C@H](C(=O)N1C[C@@H](n2cc(-c3ccccc3)nn2)C[C@H]1C(=O)N[C@H](Cc1ccccc1)C(=O)NS(=O)(=O)C1CC1)C(C)(C)C`, the IC50 rises from 7.1 µM to over 100 µM. The first is the more potent here.

`COc1ccc(C(=O)N[C@H]2C[C@@H](C(=O)N[C@@H](CC(C)C)C(=O)NS(=O)(=O)C3CC3)N(C(=O)[C@@H](NC(=O)OC(C)(C)C)C(C)(C)C)C2)cc1` and `CC(C)C[C@H](NC(=O)[C@@H]1C[C@H](NC(=O)c2ccc3ccccc3c2)CN1C(=O)[C@@H](NC(=O)OC(C)(C)C)C(C)(C)C)C(=O)NS(=O)(=O)C1CC1` cannot be ordered by IC50: over 100 µM for the first, over 100 µM for the second.

Compared with `Cc1cccc(Nc2ccccc2C(=O)N[C@H]2C[C@@H](C(=O)N[C@@H](CC(C)C)C(=O)NS(=O)(=O)C3CC3)N(C(=O)[C@@H](NC(=O)OC(C)(C)C)C(C)(C)C)C2)c1C`, `CCC[C@H](NC(=O)[C@@H]1[C@H]2CCC[C@H]2CN1C(=O)[C@@H](NC(=O)[C@@H](NC(=O)c1cnccn1)C1CCCCC1)C(C)(C)C)C(=O)C(=O)NC1CC1` [TELAPREVIR] is 4.7-fold lower in IC50: 2.1 µM for the first, 0.45 µM for the second.
